Residue numbers refer to the chain shown, from its start.
Assays:
Settings in all cases: stereoisomer not certain
[1] = molecular target: T1, OR3A1 (Homo sapiens) (UniProt P47881)
T1 sequence (whole entry): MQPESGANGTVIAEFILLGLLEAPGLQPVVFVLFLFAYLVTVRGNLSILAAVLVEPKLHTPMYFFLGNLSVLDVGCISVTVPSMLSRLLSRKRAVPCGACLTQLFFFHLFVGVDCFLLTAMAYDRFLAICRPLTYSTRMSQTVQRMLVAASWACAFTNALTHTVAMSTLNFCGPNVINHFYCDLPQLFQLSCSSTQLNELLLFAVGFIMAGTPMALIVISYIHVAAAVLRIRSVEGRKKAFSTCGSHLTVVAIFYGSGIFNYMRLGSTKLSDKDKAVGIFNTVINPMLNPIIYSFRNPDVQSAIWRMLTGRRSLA
Procedure, shortened: (§1)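 Transient luciferase assays in mammalian cell lines were common, though methods varied by source. The values come from published papers and their supplementary material, with extra details from the original authors when needed. Responsive refers to a measured signal the original authors judged statistically different from baseline, and non-responsive (inactive) to the remainder.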

[2] = molecular target: T2, OR2W3 (Homo sapiens) (UniProt Q7Z3T1)
T2 sequence (whole entry): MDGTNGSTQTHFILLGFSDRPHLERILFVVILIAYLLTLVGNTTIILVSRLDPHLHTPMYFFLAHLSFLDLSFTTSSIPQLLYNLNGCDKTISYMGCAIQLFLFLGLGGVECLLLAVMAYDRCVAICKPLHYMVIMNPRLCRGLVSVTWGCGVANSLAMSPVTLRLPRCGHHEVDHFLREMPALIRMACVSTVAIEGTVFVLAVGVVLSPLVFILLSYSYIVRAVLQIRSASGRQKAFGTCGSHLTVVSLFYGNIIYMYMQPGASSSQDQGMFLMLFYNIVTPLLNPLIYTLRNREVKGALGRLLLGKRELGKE
Procedure, shortened: as §1

[3] = molecular target: T3, OR2W5P (Homo sapiens) (UniProt A6NFC9)
T3 sequence (whole entry): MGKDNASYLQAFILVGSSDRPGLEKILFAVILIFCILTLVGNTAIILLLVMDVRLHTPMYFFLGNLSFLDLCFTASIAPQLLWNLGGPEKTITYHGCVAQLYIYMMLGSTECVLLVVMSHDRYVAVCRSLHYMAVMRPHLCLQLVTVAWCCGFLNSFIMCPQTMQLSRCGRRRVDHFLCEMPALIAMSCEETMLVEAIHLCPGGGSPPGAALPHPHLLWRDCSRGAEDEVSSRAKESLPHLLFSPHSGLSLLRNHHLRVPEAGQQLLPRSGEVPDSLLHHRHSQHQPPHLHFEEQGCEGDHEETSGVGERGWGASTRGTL
Procedure, shortened: as §1

[4] = molecular target: T4, OR2Y1 (Homo sapiens) (UniProt Q8NGV0)
T4 sequence (whole entry): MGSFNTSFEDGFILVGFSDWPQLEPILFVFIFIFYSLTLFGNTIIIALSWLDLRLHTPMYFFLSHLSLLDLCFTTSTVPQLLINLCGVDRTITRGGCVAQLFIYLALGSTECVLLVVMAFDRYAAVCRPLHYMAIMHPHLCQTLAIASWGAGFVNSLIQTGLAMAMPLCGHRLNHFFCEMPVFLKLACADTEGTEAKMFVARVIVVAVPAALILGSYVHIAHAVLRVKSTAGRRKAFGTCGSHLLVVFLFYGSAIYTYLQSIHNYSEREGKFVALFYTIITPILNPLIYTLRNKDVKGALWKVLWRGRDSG
Procedure, shortened: as §1

[5] = molecular target: T5, OR2Z1 (Homo sapiens) (UniProt Q8NG97)
T5 sequence (whole entry): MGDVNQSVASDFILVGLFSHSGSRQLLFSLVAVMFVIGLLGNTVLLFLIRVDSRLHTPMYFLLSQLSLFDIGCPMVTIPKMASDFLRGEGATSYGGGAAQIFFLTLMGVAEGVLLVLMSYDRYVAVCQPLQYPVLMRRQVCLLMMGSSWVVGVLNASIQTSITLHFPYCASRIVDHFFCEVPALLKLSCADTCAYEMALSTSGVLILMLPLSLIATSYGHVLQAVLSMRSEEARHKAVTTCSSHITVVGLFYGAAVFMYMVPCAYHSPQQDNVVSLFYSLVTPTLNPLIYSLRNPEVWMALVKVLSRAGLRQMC
Procedure, shortened: as §1

[6] = molecular target: T6, OR3A2 (Homo sapiens) (UniProt P47893)
T6 sequence (whole entry): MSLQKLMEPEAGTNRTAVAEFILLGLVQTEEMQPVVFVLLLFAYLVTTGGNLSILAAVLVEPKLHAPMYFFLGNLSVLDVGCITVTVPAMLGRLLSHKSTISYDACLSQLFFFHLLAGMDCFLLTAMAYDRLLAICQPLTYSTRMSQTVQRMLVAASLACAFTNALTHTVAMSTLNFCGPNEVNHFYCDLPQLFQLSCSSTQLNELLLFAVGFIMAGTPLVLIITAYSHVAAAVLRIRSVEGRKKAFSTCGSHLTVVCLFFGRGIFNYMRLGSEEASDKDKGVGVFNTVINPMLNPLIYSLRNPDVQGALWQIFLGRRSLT
Procedure, shortened: as §1

[7] = molecular target: T7, OR3A3 (Homo sapiens) (UniProt P47888)
T7 sequence (whole entry): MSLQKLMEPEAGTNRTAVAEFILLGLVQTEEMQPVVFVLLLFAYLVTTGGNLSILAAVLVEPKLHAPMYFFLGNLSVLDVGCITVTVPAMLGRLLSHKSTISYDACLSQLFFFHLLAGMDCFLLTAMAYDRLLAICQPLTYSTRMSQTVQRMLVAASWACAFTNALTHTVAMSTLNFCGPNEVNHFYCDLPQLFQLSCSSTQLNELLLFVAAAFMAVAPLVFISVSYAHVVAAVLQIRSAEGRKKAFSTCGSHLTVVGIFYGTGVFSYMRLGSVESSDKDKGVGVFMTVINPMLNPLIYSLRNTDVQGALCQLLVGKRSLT
Procedure, shortened: as §1

[8] = system: T8, OR2Y1
T8 sequence (whole entry): T4 sequence (whole entry) with V200L
Procedure, shortened: as §1

[9] = system: T9, OR3A1
T9 sequence (whole entry): T1 sequence (whole entry) with R125Q
Procedure, shortened: as §1

[10] = system: T10, OR3A2 R317K
T10 sequence (whole entry): T6 sequence (whole entry) with R317K
Procedure, shortened: as §1
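Also: active if original authors judged signal statistically different from baseline.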

For `CC(=O)CCc1ccc(O)cc1`, the “odorant receptor agonist call” value [1] was “inactive”.
In the case of `CC(CC=O)c1ccccc1` (stereo unspecified), the “odorant receptor agonist call” value [1] is reported as “active”.
`COc1ccc2[nH]cc(CCNC(C)=O)c2c1` was tested, and the “odorant receptor agonist call” value [2] was “inactive”.
`CCC(O)c1ccccc1` (stereo unspecified) was tested, and the “odorant receptor agonist call” value [1] was “inactive”.
With `C=C1CCC2CC1C2(C)C` (stereo unspecified) the “odorant receptor agonist call” value [2] was “inactive”.
For `CC(=O)OCc1ccc2c(c1)OCO2`, the “odorant receptor agonist call” value [1] was “inactive”.
In the case of `CC1=CC(=O)CC(C(C)C)C1` (stereo unspecified), the “odorant receptor agonist call” value [1] is reported as “active”.
In the case of `CC(CO)CS` (stereo unspecified), the “odorant receptor agonist call” value [2] is reported as “inactive”, the “odorant receptor agonist call” value [3] is reported as “inactive” and the “odorant receptor agonist call” value [4] is reported as “inactive”. The “odorant receptor agonist call” value [5] was “inactive”, the “odorant receptor agonist call” value [1] was “inactive” and the “odorant receptor agonist call” value [6] was “inactive”. The “odorant receptor agonist call” value [7] was “inactive”.
`CCCCCCCCCC(C)C=O` (stereo unspecified) was tested, and the “odorant receptor agonist call” value [1] was “inactive”.
In the case of `CC1=NC(C)C(C)S1` (stereo unspecified), the “odorant receptor agonist call” value [2] is reported as “inactive”, the “odorant receptor agonist call” value [3] is reported as “inactive” and the “odorant receptor agonist call” value [4] is reported as “inactive”. The “odorant receptor agonist call” value [8] was “inactive”, the “odorant receptor agonist call” value [5] was “inactive” and the “odorant receptor agonist call” value [1] was “inactive”. The “odorant receptor agonist call” value [9] was “inactive”, the “odorant receptor agonist call” value [6] was “inactive” and the “odorant receptor agonist call” value [10] was “inactive”. For the same molecule, the “odorant receptor agonist call” value [7] was “inactive”.
For `CCC1OC(C)=C(O)C1=O` (stereo unspecified), the “odorant receptor agonist call” value [2] was “inactive”, the “odorant receptor agonist call” value [3] was “inactive” and the “odorant receptor agonist call” value [4] was “inactive”. The “odorant receptor agonist call” value [8] was “inactive”, the “odorant receptor agonist call” value [5] was “inactive” and the “odorant receptor agonist call” value [1] was “inactive”. For the same molecule, the “odorant receptor agonist call” value [9] was “inactive”, the “odorant receptor agonist call” value [6] was “inactive” and the “odorant receptor agonist call” value [10] was “inactive”. The “odorant receptor agonist call” value [7] was “inactive”.
In the case of `CCCCCC(S)C(C)CO` (stereo unspecified), the “odorant receptor agonist call” value [2] is reported as “inactive”, the “odorant receptor agonist call” value [3] is reported as “inactive” and the “odorant receptor agonist call” value [4] is reported as “inactive”. For the same molecule, the “odorant receptor agonist call” value [5] was “inactive”, the “odorant receptor agonist call” value [1] was “inactive” and the “odorant receptor agonist call” value [6] was “inactive”. For the same molecule, the “odorant receptor agonist call” value [7] was “inactive”.
With `CCCCCCC=CCCC=O` the “odorant receptor agonist call” value [2] was “inactive”, the “odorant receptor agonist call” value [3] was “inactive” and the “odorant receptor agonist call” value [4] was “inactive”. The “odorant receptor agonist call” value [8] was “inactive”, the “odorant receptor agonist call” value [5] was “inactive” and the “odorant receptor agonist call” value [1] was “inactive”. The “odorant receptor agonist call” value [9] was “inactive”, the “odorant receptor agonist call” value [6] was “inactive” and the “odorant receptor agonist call” value [10] was “inactive”. The “odorant receptor agonist call” value [7] was “inactive”.
`COc1ccc(CC(C)C=O)cc1` (stereo unspecified) was tested, and the “odorant receptor agonist call” value [1] was “active”.
For `CCCC(S)CCOC(C)=O` (stereo unspecified), the “odorant receptor agonist call” value [2] was “inactive”, the “odorant receptor agonist call” value [3] was “inactive” and the “odorant receptor agonist call” value [4] was “inactive”. The “odorant receptor agonist call” value [8] was “inactive”, the “odorant receptor agonist call” value [5] was “inactive” and the “odorant receptor agonist call” value [1] was “inactive”. For the same molecule, the “odorant receptor agonist call” value [9] was “inactive”, the “odorant receptor agonist call” value [6] was “inactive” and the “odorant receptor agonist call” value [10] was “inactive”. For the same molecule, the “odorant receptor agonist call” value [7] was “inactive”.
With `CC1CCCCCCCCCCCCC(=O)C1` (stereo unspecified) the “odorant receptor agonist call” value [2] was “inactive”, the “odorant receptor agonist call” value [4] was “inactive” and the “odorant receptor agonist call” value [5] was “inactive”. The “odorant receptor agonist call” value [1] was “inactive”, the “odorant receptor agonist call” value [6] was “inactive” and the “odorant receptor agonist call” value [7] was “inactive”.
`CC(=O)c1c(C)c([N+](=O)[O-])c(C(C)(C)C)c([N+](=O)[O-])c1C` was tested, and the “odorant receptor agonist call” value [2] was “inactive”, the “odorant receptor agonist call” value [4] was “inactive” and the “odorant receptor agonist call” value [5] was “inactive”. For the same molecule, the “odorant receptor agonist call” value [1] was “inactive”, the “odorant receptor agonist call” value [6] was “inactive” and the “odorant receptor agonist call” value [7] was “inactive”.
With `CC(C)CC=O` the “odorant receptor agonist call” value [1] was “inactive”.

From the M2OR odorant receptor database
